The source of these data is PubChem BioAssay.

Structures are written as SMILES. The source made the active and inactive calls.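 The calls were made as follows, unless noted: active = inhibition of the reporter signal at or above 50%; inactive = inhibition below 50%.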

Assay [1] is described as follows: inhibitors of TNFa-induced NFkB p65 translocation, primary screen, imaging, HUVEC, MLSMR starter and 10KST1 sets (AID 438;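 active = inhibition above 20% together with a positive visual image hit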;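 also: compound added about 3h40 before a 20 min TNFalpha stimulation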;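 as to inhibition: signal is the nuclear over cytoplasmic p65 intensity ratio per well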). The note with it: HUVEC TNFa-induced p65 nuclear translocation; cell count: measured here: nuclei count (cytotoxicity indicator), at 2.08 µM; inhibition: at 2 µM, stronger effect = higher value, 0% TNFa-plus-vehicle, 100% no-TNFa wells.
The nature of assay [2]: inhibitors of mutant huntingtin aggregation, primary screen, imaging, exon1htt(103Q)mCFP cells, high-content imaging (AID 483;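 active = visual image review flags a hit and inhibition of aggregation exceeds 20%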;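 also: compound exposure lasted 3 days before fixation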;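 as to nuclei count: percent of the per-plate median nuclei count of sample wells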). The settings on record: exon1htt(103Q)mCFP cell line, aggregate imaging, at 2 µM; inhibition of aggregation: stronger effect = higher value; nuclei count: measured here: cell count, toxicity.
Assay [3] can be described thus: inhibitors of E-selectin induction by TNFa, primary screen, imaging, HUVEC, immunofluorescence, MLSMR starter and 10KST1 sets (AID 487;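 active = visually confirmed hit in the image check and inhibition above 20%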;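 as to inhibition: signal is fraction of cell area covered by stained E-selectin grains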;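 as to nuclei count: 100% = median nuclei count of all wells on the same plate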). The note with it: HUVEC TNFalpha-induced E-selectin immunofluorescence imaging, at 2 µM; inhibition: stronger effect = higher value; nuclei count: measured here: cell number, toxicity.
In assay [4] the target is Voltage-gated potassium channel subunit beta-2 (Rattus norvegicus) (UniProt P62483). Nature of the assay: KvBeta enzyme negative modulators, primary screen, biochemical, NADPH fluorescence (AID 622;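 active = fluorescence slope higher than the sample average by over 3 SD, cut at about -0.22 in these data, passing the limit was not always enough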;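 also: slope of raw intensity against log time taken from 70 to 1610 s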). The settings on record: recombinant KvBeta, 4-cyanobenzaldehyde reduction, at 10 µM, stronger effect = higher value.
Voltage-gated potassium channel subunit beta-2 (Rattus norvegicus), sequence (P62483 whole entry, looked up): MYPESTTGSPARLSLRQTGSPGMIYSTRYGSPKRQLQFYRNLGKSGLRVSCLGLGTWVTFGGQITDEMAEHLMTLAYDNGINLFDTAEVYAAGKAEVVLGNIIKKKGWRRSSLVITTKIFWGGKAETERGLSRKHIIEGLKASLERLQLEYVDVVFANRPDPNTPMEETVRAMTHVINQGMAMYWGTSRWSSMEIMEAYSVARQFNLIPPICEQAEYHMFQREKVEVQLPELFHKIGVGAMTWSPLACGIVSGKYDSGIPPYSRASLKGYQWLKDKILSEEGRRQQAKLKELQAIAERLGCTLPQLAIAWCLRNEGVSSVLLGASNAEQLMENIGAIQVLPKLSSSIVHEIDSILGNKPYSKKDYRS
For assay [5] the target is unchanged. The experiment in a line: KvBeta positive modulators, primary screen, biochemical, NADPH fluorescence (AID 623;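 active = NADPH fluorescence slope more negative than the mean of all samples by about 3 SD, 99.7% confidence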;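 also: fluorescence intensity change per second fitted from 20 to 320 s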). The note with it: Recombinant KvBeta, NADPH fluorescence decrease slope, 10 min; at 10 µM; stronger effect = lower value.
Assay [6] concerns the target Muscarinic acetylcholine receptor M4 (Homo sapiens) (UniProt P08173). The experiment in a line: compounds altering M4/GIRK thallium flux, either direction, primary screen, M4 allosteric agonist project, cell-based, HEK293 M4/GIRK, BTC-AM (AID 625;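 active = fluorescence slope after compound addition differing from the mean of all tested samples at 99.7% confidence, mostly higher but some lower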;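 also: thallium influx through GIRK channels coupled to M4 in HEK293 cells with BTC-AM dye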). The settings on record: at 10 µM, actives lie on both sides. Summed up:
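Material – HEK293 cells with M4 receptor and GIRK channels · Buffer or medium – pH 7.3 thallium assay buffer · Doses – one dose, 10 µM final · Timing – cells overnight at 37 °C, BTC-AM loading 1 h, reads 2 min total · Measured by – kinetic fluorescence with BTC-AM dye · Controls – carbachol and DMSO controls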

Assay [7] in a line: inhibitors of Sendai virus-induced IRF3 signaling, primary screen, TLR/RLR signaling modifier project, cell-based, Sendai virus stimulus, luciferase, 10K MLSCN set (AID 602276;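 active = inhibition at or above 50% at 10 µM; inactive = inhibition below 50%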;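 also: firefly luciferase from ISG56 promoter only with Renilla not read in this screen; 0% = Sendai virus plus DMSO and 100% = medium plus DMSO without virus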). The note with it: HEK293 RL24 IRF3 luciferase reporter, at 10 µM, stronger effect = higher value. In general terms: Reporter assays use an easily measured gene product as a stand-in for the process of interest.
A short description of assay [8]: inhibitors of poly I:C-induced TLR3 signaling, primary screen, cell-based, poly I:C stimulus, luciferase, 10K MLSCN set (AID 602277). The settings on record: HEK293-TLR3 RL24 IRF3 luciferase reporter, at 10 µM, stronger effect = higher value.

Muscarinic acetylcholine receptor M4 (Homo sapiens), sequence (P08173 whole entry, looked up): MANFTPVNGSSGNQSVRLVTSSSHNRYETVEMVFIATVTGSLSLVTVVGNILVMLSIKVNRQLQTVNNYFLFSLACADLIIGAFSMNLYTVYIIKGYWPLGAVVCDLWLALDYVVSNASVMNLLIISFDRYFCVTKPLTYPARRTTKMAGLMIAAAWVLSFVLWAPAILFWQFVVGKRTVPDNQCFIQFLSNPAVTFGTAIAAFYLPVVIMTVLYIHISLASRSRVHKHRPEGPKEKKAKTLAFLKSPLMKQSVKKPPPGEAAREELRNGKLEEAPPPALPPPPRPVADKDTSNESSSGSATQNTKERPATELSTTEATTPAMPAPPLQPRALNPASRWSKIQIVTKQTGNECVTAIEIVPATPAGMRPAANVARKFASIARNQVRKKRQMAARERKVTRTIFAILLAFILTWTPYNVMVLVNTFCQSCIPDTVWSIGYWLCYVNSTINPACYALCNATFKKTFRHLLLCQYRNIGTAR

One may read the inhibition as the relative decrease from the control value, in per cent. On to `O=C(OCc1cccs1)c1ccccc1NS(=O)(=O)c1ccc2c(c1)OCCO2`, for which the cell count in assay [1] stood at 709. Besides, the inhibition in assay [1] is -6.7% (inactive); in assay [3], 9.5% (inactive); in assay [7], 3.25% (inactive); in assay [8], -18.1% (inactive). Further, in assay [2], the inhibition of aggregation is 10.3% (inactive). Besides, the results for the nuclei count in assay [2] and in assay [3] were 84.5% and 108%, respectively. Also, the fluorescence slope in assay [4] is -0.626 (inactive); in assay [6], 0.00639 (inactive). Besides, the NADPH fluorescence slope in assay [5] was -2.4e-05 (inactive).
With `CCOCC(=O)Nc1nc2ccc(OC)cc2s1`, the cell count in assay [1] is 411. The inhibition in assay [1] is 2.9% (inactive); in assay [3] it was -85.2% (inactive); in assay [7], -34.1% (inactive); in assay [8], -111% (inactive). In addition, the inhibition of aggregation in assay [2] is -11.8% (inactive). In addition, the figures for the nuclei count in assay [2] and in assay [3] were 102% and 127%, respectively. The fluorescence slope in assay [4] was -0.522 (inactive); in assay [6] it was 0.00427 (inactive). Further, the NADPH fluorescence slope in assay [5] is -0.000124 (inactive).
In the case of `CCN(CC)c1ccc(CNc2ccc(Br)cn2)cc1`, the cell count in assay [1] was 388. The inhibition in assay [1] was -2.4% (inactive); in assay [3] it was -74.6% (inactive); in assay [7] it was -41.1% (inactive); in assay [8], -92.7% (inactive). In assay [2], the inhibition of aggregation is -13.8% (inactive). Further, the nuclei count worked out at 101% in assay [2] and 122% in assay [3]. The fluorescence slope is -0.546 (inactive) in assay [4] and 0.00212 (inactive) in assay [6]. Further, the NADPH fluorescence slope in assay [5] is -0.000144 (inactive).
Consider `O=C(Nc1nccs1)c1ccc(Cl)c(S(=O)(=O)N2CCCCC2)c1`, for which the cell count in assay [1] came to 355. For the same compound, the inhibition in assay [1] is 1.3% (inactive); in assay [3], -4.7% (inactive); in assay [7], 8.7% (inactive); in assay [8], 7.95% (inactive). Besides, the inhibition of aggregation in assay [2] was 30.8% (active). Besides, the nuclei count is 109% in assay [2] and 117% in assay [3]. The fluorescence slope in assay [4] was -0.311 (inactive); in assay [6], 0.00573 (inactive). Besides, in assay [5], the NADPH fluorescence slope was -3.8e-05 (inactive).
`Cc1cccc(N2CCN(C(=O)c3cc4c(=O)[nH]c5ccccc5c4n3C)CC2)c1C`: the cell count in assay [1] came to 228. The inhibition in assay [1] was 5.8% (inactive); in assay [3], -26.1% (inactive); in assay [7], 9.93% (inactive); in assay [8], -17.5% (inactive). Further, in assay [2], the inhibition of aggregation was 5.3% (inactive). The nuclei count in assay [2] is 85.4%; in assay [3], 106%. The fluorescence slope in assay [4] was -0.529 (inactive); in assay [6], 0.00424 (inactive). Besides, the NADPH fluorescence slope in assay [5] is -2.8e-05 (inactive).
Regarding `N#Cc1c(NC(=O)COC(=O)C2CC3C=CC2C3)oc(-c2ccccc2)c1-c1ccccc1` (centres undefined), the cell count in assay [1] amounted to 282. Also, the inhibition is 18.4% (inactive) in assay [1], -44.1% (inactive) in assay [3], -1.94% (inactive) in assay [7] and 99% (active) in assay [8]. The inhibition of aggregation in assay [2] was -7.7% (inactive). The nuclei count in assay [2] stood at 95.7%; in assay [3], 94.6%. Further, the figures for the fluorescence slope in assay [4] and in assay [6] were -0.399 (inactive) and 0.00531 (inactive), respectively. Besides, in assay [5], the NADPH fluorescence slope is -0.000409 (inactive).
Consider `CCOC(=O)CSc1nc2ccccc2n2cnnc12`, for which the cell count in assay [1] was found to be 315. Moreover, the inhibition in assay [1] was -1.4% (inactive); in assay [3], -4% (inactive); in assay [7] it was 2.3% (inactive); in assay [8], 8.27% (inactive). The inhibition of aggregation in assay [2] is 13.5% (inactive). Besides, the nuclei count in assay [2] came to 103%; in assay [3], 113%. The fluorescence slope in assay [4] was -0.327 (inactive); in assay [6], 0.00582 (inactive). Besides, in assay [5], the NADPH fluorescence slope is -5.9e-05 (inactive).
As to `O=C1CSC(c2cccc(F)c2)N1c1ccccc1F` (centres undefined), in assay [1], the cell count was found to be 650. Besides, the inhibition was -15.7% (inactive) in assay [1], -120% (inactive) in assay [3], 15% (inactive) in assay [7] and 18.1% (inactive) in assay [8]. The inhibition of aggregation in assay [2] was 36.5% (inactive). Also, the nuclei count in assay [2] stood at 118%; in assay [3], 100%. Further, the fluorescence slope in assay [4] was -0.614 (inactive); in assay [6], 0.00376 (inactive). Further, the NADPH fluorescence slope in assay [5] is 6.1e-06 (inactive).
With `CC(C)(C)n1ncc2c(=O)n(CC(=O)NCCc3ccccc3)cnc21`, in assay [1], the cell count came out at 457. Further, the inhibition in assay [1] is 3.9% (inactive); in assay [3], 27.5% (inactive); in assay [7] it was -40.8% (inactive); in assay [8], -58.1% (inactive). Also, the inhibition of aggregation in assay [2] is 7.3% (inactive). For the same compound, the nuclei count came to 95.2% in assay [2] and 92.8% in assay [3]. Besides, the fluorescence slope in assay [4] was -0.595 (inactive); in assay [6] it was 0.0063 (inactive). For the same compound, in assay [5], the NADPH fluorescence slope is 1.3e-05 (inactive).
`CCOC(=O)Cc1nnc(NC(=O)CSc2nnc3c4ccccc4n(C(C)C)c3n2)s1`: in assay [1], the cell count came to 359. For the same compound, the inhibition in assay [1] is -7.7% (inactive); in assay [3], -158% (inactive); in assay [7] it was 18% (inactive); in assay [8], 25.8% (inactive). Besides, in assay [2], the inhibition of aggregation is -10.9% (inactive). Moreover, the nuclei count in assay [2] was 94.3%; in assay [3], 90.2%. In addition, the fluorescence slope in assay [4] is -0.554 (inactive); in assay [6] it was 0.00407 (inactive). The NADPH fluorescence slope in assay [5] was -3.3e-05 (inactive).
On to `CCc1ccccc1N=C1SCC(=O)N1C`, for which the cell count in assay [1] was found to be 368. Also, the inhibition in assay [1] is -8.5% (inactive); in assay [3] it was -50.2% (inactive); in assay [7], 6.15% (inactive); in assay [8], 13.2% (inactive). In addition, the inhibition of aggregation in assay [2] was 19.1% (inactive). Also, the nuclei count in assay [2] was 69.3%; in assay [3] it was 111%. Further, the fluorescence slope in assay [4] was -0.412 (inactive); in assay [6] it was 0.00583 (inactive). Moreover, the NADPH fluorescence slope in assay [5] is 7.8e-05 (inactive).
Take `CCc1ccc2nc(NC(=O)CSCc3c(C)noc3C)sc2c1`: the cell count in assay [1] was determined as 416. Besides, the inhibition in assay [1] is -2% (inactive); in assay [3], -87.1% (inactive); in assay [7], -52.6% (inactive); in assay [8], -109% (inactive). For the same compound, the inhibition of aggregation in assay [2] was -12.1% (inactive). The nuclei count in assay [2] was 105%; in assay [3], 112%. The results for the fluorescence slope in assay [4] and in assay [6] were -0.463 (inactive) and 0.00795 (inactive), respectively. In assay [5], the NADPH fluorescence slope is 1.1e-05 (inactive).
Turning to `O=C(NC1CCCC1)c1cc(-c2cccs2)on1`, the cell count in assay [1] came to 443. The inhibition was -5.1% (inactive) in assay [1], 16.1% (inactive) in assay [3], -40.4% (inactive) in assay [7] and -146% (inactive) in assay [8]. Further, the inhibition of aggregation in assay [2] was -2.2% (inactive). Moreover, the values for the nuclei count in assay [2] and in assay [3] were 99.3% and 105%, respectively. The fluorescence slope in assay [4] was -0.441 (inactive); in assay [6], 0.00483 (inactive). The NADPH fluorescence slope in assay [5] is -2.8e-06 (inactive).
For `NC(=O)C1(N2CCCCC2)CCN(Cc2ccccc2Cl)CC1`, the cell count in assay [1] came out at 438. The inhibition in assay [1] was 0.3% (inactive); in assay [3], 3.4% (inactive); in assay [7], 12.3% (inactive); in assay [8] it was 19.9% (inactive). The inhibition of aggregation in assay [2] was -1% (inactive). Besides, the figures for the nuclei count in assay [2] and in assay [3] were 98% and 103%, respectively. Besides, the fluorescence slope in assay [4] was -0.233 (inactive); in assay [6] it was 0.0052 (inactive). Further, the NADPH fluorescence slope in assay [5] is -2.8e-05 (inactive).
